This is an account of results in ChEMBL document CHEMBL1127369, “Synthesis and structure-activity relationships of peptidyl alpha-keto heterocycles as novel inhibitors of prolyl endopeptidase” (J Med Chem, 1994).

The assay deals with Prolyl endopeptidase (Sus scrofa, UniProt P23687). In words: In vitro inhibitory activity against prolyl endopeptidase (PEP). Put shortly:
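Pig kidney PEP, partially purified. Substrate Z-Gly-Pro-p-nitroanilide at 0.26 mM in dioxane with 0.2 M phosphate buffer. Inhibitor is added in DMSO over a range of concentrations, then enzyme (0.05 units/mL). Incubation 20 min at 37 °C, with p-nitroaniline read at 405 nm. IC50 (n = 3-6) is estimated from the inhibitor concentration vs activity curve.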

Sequence of Prolyl endopeptidase (P23687 whole entry): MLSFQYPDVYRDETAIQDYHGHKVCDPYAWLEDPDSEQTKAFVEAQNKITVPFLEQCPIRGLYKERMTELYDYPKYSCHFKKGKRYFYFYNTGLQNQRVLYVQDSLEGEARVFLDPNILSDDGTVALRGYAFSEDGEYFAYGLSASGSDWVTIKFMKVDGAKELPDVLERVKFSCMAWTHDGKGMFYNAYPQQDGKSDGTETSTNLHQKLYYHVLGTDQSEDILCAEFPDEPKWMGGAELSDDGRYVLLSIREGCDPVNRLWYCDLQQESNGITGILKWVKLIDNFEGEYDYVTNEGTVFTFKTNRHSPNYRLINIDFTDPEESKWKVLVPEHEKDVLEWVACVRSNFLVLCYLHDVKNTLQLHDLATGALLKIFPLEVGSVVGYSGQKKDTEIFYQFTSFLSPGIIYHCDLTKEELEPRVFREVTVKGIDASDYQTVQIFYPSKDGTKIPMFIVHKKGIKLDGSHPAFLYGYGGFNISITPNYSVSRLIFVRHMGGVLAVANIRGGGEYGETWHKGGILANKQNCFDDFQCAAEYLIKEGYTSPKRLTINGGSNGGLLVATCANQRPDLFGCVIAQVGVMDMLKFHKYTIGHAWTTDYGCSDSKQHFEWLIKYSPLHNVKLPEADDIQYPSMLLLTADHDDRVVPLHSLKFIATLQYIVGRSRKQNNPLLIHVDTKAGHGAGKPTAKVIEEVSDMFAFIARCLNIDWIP

`O=C(c1nc2ccccc2s1)[C@@H]1CCCN1C(=O)[C@@H]1CCCN1C(=O)CCCc1ccccc1` showed an IC50 of 4 nM.

As for `O=C(c1cncs1)[C@@H]1CCCN1C(=O)[C@@H]1CCCN1C(=O)CCCc1ccccc1`, the IC50 was determined as 1090 nM.

On to `O=C(c1ccc[nH]1)[C@@H]1CCCN1C(=O)[C@@H]1CCCN1C(=O)CCCc1ccccc1`, for which 21300 nM corresponded to half-maximal inhibition (IC50).

In turn, `O=C(c1ncc[nH]1)[C@@H]1CCCN1C(=O)[C@@H]1CCCN1C(=O)CCCc1ccccc1` showed an IC50 of 9 nM.

Regarding `O=C(c1cccnc1)[C@@H]1CCCN1C(=O)[C@@H]1CCCN1C(=O)CCCc1ccccc1`, the IC50 came to 2290 nM.

`O=C(c1ccccn1)[C@@H]1CCCN1C(=O)[C@@H]1CCCN1C(=O)CCCc1ccccc1` displayed an IC50 of 6.9 nM. Compared with the last compound, the IC50 is about 330-fold lower.

The compound `O=C(c1cscn1)[C@@H]1CCCN1C(=O)[C@@H]1CCCN1C(=O)CCCc1ccccc1` showed an IC50 of 6.2 nM.

Turning to `O=C(c1nc2ccccc2s1)[C@@H]1CCCN1C(=O)[C@@H]1CCCN1C(=O)OCc1ccccc1`, half-maximal inhibition (IC50) required 5 nM.

`O=C([C@@H]1CCCN1C(=O)CCCc1ccccc1)N1CCCC1C(O)c1nccs1` (some centres not stated) registered an IC50 of 16100 nM.

In turn, `O=C(c1nc2ccccc2o1)[C@@H]1CCCN1C(=O)[C@@H]1CCCN1C(=O)CCCc1ccccc1` yielded an IC50 of 5.6 nM.

`O=C(c1cccs1)[C@@H]1CCCN1C(=O)[C@@H]1CCCN1C(=O)OCc1ccccc1`: the midpoint of inhibition, the IC50, lay at 2020 nM.

`O=C(C1=NCCS1)[C@@H]1CCCN1C(=O)[C@@H]1CCCN1C(=O)CCCc1ccccc1` came in with an IC50 of 3.8 nM.

`O=C(c1nc2ncccc2o1)[C@@H]1CCCN1C(=O)[C@@H]1CCCN1C(=O)CCCc1ccccc1` gave an IC50 of 5.5 nM.

The compound `O=C(c1cccs1)[C@@H]1CCCN1C(=O)[C@@H]1CCCN1C(=O)CCCc1ccccc1` showed an IC50 of 1260 nM.

Turning to `O=C(c1cncnc1)[C@@H]1CCCN1C(=O)[C@@H]1CCCN1C(=O)CCCc1ccccc1`, the IC50 was determined as 61 nM.

Turning to `CCOC(=O)C(=O)C1CCCN1C(=O)[C@@H]1CCCN1C(=O)CCCc1ccccc1` (some centres not stated), the IC50 turned out to be 10.3 nM.

The compound `O=C(c1nccs1)C1CCCN1C(=O)C1CCCN1C(=O)OCc1ccccc1` (configuration not stated) gave an IC50 of 8.5 nM.
